Experimental data reported in ChEMBL document CHEMBL1146840, “Syntheses and radical scavenging activities of resveratrol derivatives” (Bioorg Med Chem Lett, 2004).

Columns and labels:
[1] = Free radical scavenging activity of DPPH expressed as percent polyphenol
[2] = Free radical scavenging activity of DPPH relative to resveratrol was determined
Procedure, shortened: (§1)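 Ethanolic DPPH (1.01×10^-4 M) plus sample (1:9 by volume), 30 min at room temperature, absorbance at 518 nm, decrease versus control. Triplicate, repeated at least three times. The relative value is the IC50 of resveratrol divided by the IC50 of the test compound.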

[3] = Free radical scavenging activity of DPPH was determined
Procedure, shortened: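 DPPH bleaching assay: sample solution mixed 1:9 with ethanolic DPPH (1.01×10^-4 M), kept 30 min at room temperature, then A518 read and remaining DPPH calculated. Triplicate, repeated at least three times.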

[4] = Free radical scavenging activity of DPPH was determined; value taken from reference 11
[5] = Free radical scavenging activity of DPPH w.r.t. resveratrol was determined; procedure, shortened: as §1
[6] = Half life of the radiolabeled compound was determined; type: ADME

SMILES | Activity [1] [%] | Relative IC50 [2] | IC50 [3] [µM] | IC50 [4] [µM] | Relative IC50 [5] | T1/2 [6] [h]
COc1cc(/C=C/c2ccc(O)c(CCF)c2)cc(OC)c1 | 50.4 | 1.77 | 69.5 |  |  | 
Oc1cc(O)cc(/C=C/c2ccc(O)c(I)c2)c1 | 88 | 1.68 | 73.4 |  |  | 
Oc1ccc(/C=C/c2cc(O)c(I)c(O)c2)cc1 | 72 | 1.75 | 70.6 |  |  | 
COc1ccc(/C=C/c2cc(OC)cc(OC)c2Br)cc1 | 26.6 |  |  |  |  | 
[18FH] [F-18] |  |  |  |  |  | 1.83
Oc1cc(O)c2c(c1)O[C@H](c1ccc(O)c(O)c1)[C@@H](O)C2 [CIANIDANOL] |  | 3.66 |  | 20.2 |  | 
Oc1cc(O)cc(/C=C/c2ccc(O)c(Br)c2)c1 | 98 | 2.41 | 51.2 |  |  | 
Oc1cc(O)c2c(c1)O[C@H](c1ccc(O)c(O)c1)[C@H](O)C2 [(-)-EPICATECHIN] |  | 4.71 |  | 15.7 |  | 
Oc1cc(O)cc(/C=C/c2ccc(O)c(CCF)c2)c1 | 95.6 | 2.6 | 47.4 |  |  | 

Continued, in another order:

Activity [1] [%] | Relative IC50 [2] | IC50 [3] [µM] | IC50 [4] [µM] | Relative IC50 [5] | SMILES | T1/2 [6] [h]
 | 2.55 |  | 29 |  | Oc1cc(O)cc(/C=C/c2ccc(O)c(O)c2)c1 [PICEATANNOL] | 
 | 0.37 |  | 200 |  | OC[C@H]1O[C@@H](Oc2cc(O)cc(/C=C/c3ccc(O)cc3)c2)[C@H](O)[C@@H](O)[C@@H]1O [PICEID] | 
100 |  | 123 | 74 | 1 | Oc1ccc(/C=C/c2cc(O)cc(O)c2)cc1 [RESVERATROL] | 
85.8 | 3.43 | 35.9 |  |  | Oc1ccc(/C=C/c2cc(O)cc(O)c2Br)cc1 | 
 | 2.42 |  | 30.6 |  | OC[C@H]1O[C@@H](Oc2cc(O)cc(/C=C/c3ccc(O)c(O)c3)c2)[C@H](O)[C@@H](O)[C@@H]1O | 
